# Assay results pooled from the literature.
# Each line is one published result; the experiments were not run side by side.
# Target: Ephrin type-A receptor 6 (EPHA6, Homo sapiens, UniProt Q9UF33)
# Sequence (Q9UF33 23-1036, as in one of the studies): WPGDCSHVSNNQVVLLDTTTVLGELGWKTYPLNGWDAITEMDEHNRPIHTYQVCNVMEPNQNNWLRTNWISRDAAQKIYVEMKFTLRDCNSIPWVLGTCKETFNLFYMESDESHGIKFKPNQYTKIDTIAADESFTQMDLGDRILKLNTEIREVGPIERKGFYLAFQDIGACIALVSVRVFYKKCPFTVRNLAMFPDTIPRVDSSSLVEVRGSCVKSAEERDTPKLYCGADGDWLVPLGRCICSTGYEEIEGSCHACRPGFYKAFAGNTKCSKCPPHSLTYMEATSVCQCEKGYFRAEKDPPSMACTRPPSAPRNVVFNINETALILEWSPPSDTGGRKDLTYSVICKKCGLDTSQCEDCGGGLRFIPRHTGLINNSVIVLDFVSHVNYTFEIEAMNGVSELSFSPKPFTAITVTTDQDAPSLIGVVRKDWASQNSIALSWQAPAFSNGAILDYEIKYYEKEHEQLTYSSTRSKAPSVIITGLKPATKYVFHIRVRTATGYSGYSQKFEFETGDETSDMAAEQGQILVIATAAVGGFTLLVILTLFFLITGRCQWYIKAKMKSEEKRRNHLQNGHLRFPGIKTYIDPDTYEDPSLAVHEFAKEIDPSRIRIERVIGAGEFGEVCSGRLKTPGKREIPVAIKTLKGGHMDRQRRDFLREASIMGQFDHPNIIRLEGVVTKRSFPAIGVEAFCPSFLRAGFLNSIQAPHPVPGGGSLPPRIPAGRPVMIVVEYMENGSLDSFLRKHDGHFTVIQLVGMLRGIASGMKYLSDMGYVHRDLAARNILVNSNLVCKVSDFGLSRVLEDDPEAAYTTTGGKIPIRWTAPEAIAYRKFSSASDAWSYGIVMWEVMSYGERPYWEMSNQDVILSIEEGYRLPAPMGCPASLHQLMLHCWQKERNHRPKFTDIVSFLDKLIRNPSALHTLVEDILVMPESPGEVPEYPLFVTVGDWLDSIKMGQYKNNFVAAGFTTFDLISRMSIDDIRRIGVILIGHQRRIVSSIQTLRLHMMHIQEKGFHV
SMILES,read-out,method,tested at,remaining binding [%]
c1cnn2ncc(-c3ccnc(N4CCC45COC5)n3)c2c1,binding,,1 µM,95
O=C(c1ccc(Nc2nccc(-c3cc4ccccc4s3)n2)cc1)N1CCC(N2CCCC2)CC1,binding,competition with immobilised ligand,1 µM,99
CN(CCCC(F)(F)F)c1nccc(-c2cnn3ncccc23)n1,binding,,1 µM,89
COc1cnc(Nc2cccc(S(N)(=O)=O)c2)nc1N1CCN(c2ccccc2)CC1,binding,competition with immobilised ligand,1 µM,100
Cn1nc(C(=O)NCc2ccc(C(=O)O)cc2)cc1-c1ccc2[nH]ccc2c1,cell-free assay,competition with immobilised ligand,0.1 µM,100
O=C(NCCCN1CCOCC1)c1ccc(Nc2ncc(Cl)c(-c3ccc(Cl)s3)n2)cc1,binding,competition with immobilised ligand,1 µM,63
COc1cc(-c2cn(C3CCc4c(F)cccc4N(CC(F)(F)F)C3=O)nn2)ccc1-n1cnc(C)c1 (stereo not drawn),cell-free assay,competition with immobilised ligand,1 µM,100
F[C@@H]1CCN(c2nccc(-c3cnn4ncccc34)n2)C1,binding,,1 µM,80
c1cncc(-c2cccc(Nc3nccc(NC4CCCCC4)n3)c2)c1,binding,competition with immobilised ligand,10 µM,96
Cc1cnn2ncc(-c3ccnc(N(C)C)n3)c2c1,binding,,1 µM,100
CO[C@@H](C)c1c(Nc2ccc([C@H](N(C)C(=O)C3CCS(=O)(=O)CC3)C(F)(F)F)cc2)cnc2cc(Cl)nn12,cell-free assay,competition with immobilised ligand,1 µM,100
COc1ccnn2ncc(-c3ccnc(N(C)C)n3)c12,binding,,1 µM,67
CNCc1ccccc1-c1csc([C@H](C)Nc2nc(C)nc3cc(OC)c(OC)cc23)c1,cell-free assay,competition with immobilised ligand,1 µM,100
C=CC(=O)N1CCC(C(=O)NCC(=O)N2CCN(c3nc(-c4cnc(N)nc4C(F)F)nc(N4CCOCC4)n3)CC2)CC1,binding,competition with immobilised ligand,1 µM,100
CNC(=O)[C@@H]1CC[C@@H](n2c(-c3ccc4cnccc4c3)nc3ccc(C(=O)NCc4cccc(C(N)=O)c4)cc32)C1,binding,competition with immobilised ligand,1 µM,100
CCN1CCN(Cc2ccc(C(=O)Nc3ccc(C)c(Oc4ccc5c(c4)CC(=O)N5)c3)cc2C(F)(F)F)CC1,binding,competition with immobilised ligand,1 µM,100
CNC(=O)Nc1ccc2c(c1)[C@@]1(CC2)OC(=O)N(CC(=O)N(Cc2ccc(F)cc2)[C@@H](C)C(F)(F)F)C1=O,cell-free assay,competition with immobilised ligand,1 µM,91
O=C(NCC1CCOCC1)c1n[nH]cc1NC(=O)c1c(F)cccc1F,binding,competition with immobilised ligand,1 µM,100
C[C@H]1CCN(c2nccc(-c3cnn4ncccc34)n2)C1,binding,,1 µM,100
CC(=O)N1CCC(c2ccc(C(=O)NC3=NCCN3)cc2C(F)(F)F)CC1,cell-free assay,competition with immobilised ligand,1 µM,98
O=C(c1ccc(Nc2ncc(Cl)c(-c3ccc(Cl)s3)n2)cc1)N1CCC(N2CCCC2)CC1,binding,competition with immobilised ligand,1 µM,51
